{"source": "ChEMBL document CHEMBL5303300", "about": "“EUbOPEN Chemogenomics Library - Multiplex” (2023)", "tested_on": "Fibroblast", "test": "Multiplex assay against human fibroblast", "format": "toxicity, cell-based", "settings": "number of replicates 2", "how_it_was_run": "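Per cents of healthy-nucleus cells form the tubulin, mitochondrial-mass and membrane-permeability phenotype values. Live cells were stained at seeding with Hoechst33342, BioTracker Green Microtubule Cytoskeleton Dye, MitoTracker Red and Annexin V Alexa Fluor 680. After compound addition they were imaged on a CQ1 microscope at 37°C and 5% CO2, and CellPathfinder machine-learning gating split them into Hoechst high-intensity objects or normal cells, normal cells into healthy, pyknosed or fragmented nuclei, and pyknosed cells into mitotic or apoptotic.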", "key": {"[1]": {"settings": "12 h, 1 µM, compound concentration 1 uM"}, "[2]": {"settings": "12 h, 10 µM, compound concentration 10 uM"}, "[3]": {"settings": "24 h, 1 µM, compound concentration 1 uM"}, "[4]": {"settings": "24 h, 10 µM, compound concentration 10 uM"}, "[5]": {"settings": "48 h, 1 µM, compound concentration 1 uM"}, "[6]": {"settings": "48 h, 10 µM, compound concentration 10 uM"}}, "note": "“And” between values parts separate entries of the source, which are not always exact repeats. Equal values may be shown once.", "data": [{"smiles": "N=C(N)NCCC[C@H](NC(=O)COCC(c1ccccc1)c1ccccc1)C(=O)O.O=C(O)C(F)(F)F", "values": [{"measurement": "Population Apoptotic (%)", "setting": "[1]", "result": "42% and 45%"}, {"measurement": "Population Fragmented Nuclei (%)", "setting": "[1]", "result": "6% and 9%"}, {"measurement": "Population Healthy Nuclei (%)", "setting": "[1]", "result": "71% and 75%"}, {"measurement": "Population Hoechst High Intensity Objects (%)", "setting": "[1]", "result": 0, "unit": "%"}, {"measurement": "Population Membrane Permeable-Phenotype (%)", "setting": "[1]", "result": "5% and 3%"}, {"measurement": "Population Mitochondria Different-Phenotype (%)", "setting": "[1]", "result": "0% and 4%"}, {"measurement": "Population Mitotic Cells (%)", "setting": "[1]", "result": "57% and 54%"}, {"measurement": "Population Normal (%)", "setting": "[1]", "result": 100, "unit": "%"}, {"measurement": "Population Pyknosed Nuclei (%)", "setting": "[1]", "result": "22% and 14%"}, {"measurement": "Population Tubulin-Different-Phenotype (%)", "setting": "[1]", "result": "17% and 12%"}, {"measurement": "Total Cell Count", "setting": "[1]", "result": "172 and 221"}, {"measurement": "Population Apoptotic (%)", "setting": "[2]", "result": "38% and 55%"}, {"measurement": "Population Fragmented Nuclei (%)", "setting": "[2]", "result": "9% and 10%"}, {"measurement": "Population Healthy Nuclei (%)", "setting": "[2]", "result": "79% and 71%"}, {"measurement": "Population Hoechst High Intensity Objects (%)", "setting": "[2]", "result": 0, "unit": "%"}, {"measurement": "Population Membrane Permeable-Phenotype (%)", "setting": "[2]", "result": "8% and 4%"}, {"measurement": "Population Mitochondria Different-Phenotype (%)", "setting": "[2]", "result": 0, "unit": "%"}, {"measurement": "Population Mitotic Cells (%)", "setting": "[2]", "result": "61% and 44%"}, {"measurement": "Population Normal (%)", "setting": "[2]", "result": 100, "unit": "%"}, {"measurement": "Population Pyknosed Nuclei (%)", "setting": "[2]", "result": "11% and 18%"}, {"measurement": "Population Tubulin-Different-Phenotype (%)", "setting": "[2]", "result": "17% and 7%"}, {"measurement": "Total Cell Count", "setting": "[2]", "result": "161 and 156"}, {"measurement": "Population Apoptotic (%)", "setting": "[3]", "result": "63% and 48%"}, {"measurement": "Population Fragmented Nuclei (%)", "setting": "[3]", "result": "11% and 14%"}, {"measurement": "Population Healthy Nuclei (%)", "setting": "[3]", "result": "64% and 67%"}, {"measurement": "Population Hoechst High Intensity Objects (%)", "setting": "[3]", "result": 0, "unit": "%"}, {"measurement": "Population Membrane Permeable-Phenotype (%)", "setting": "[3]", "result": "2% and 4%"}, {"measurement": "Population Mitochondria Different-Phenotype (%)", "setting": "[3]", "result": "0% and 3%"}, {"measurement": "Population Mitotic Cells (%)", "setting": "[3]", "result": "36% and 51%"}, {"measurement": "Population Normal (%)", "setting": "[3]", "result": 100, "unit": "%"}, {"measurement": "Population Pyknosed Nuclei (%)", "setting": "[3]", "result": "23% and 18%"}, {"measurement": "Population Tubulin-Different-Phenotype (%)", "setting": "[3]", "result": "11% and 9%"}, {"measurement": "Total Cell Count", "setting": "[3]", "result": "171 and 247"}, {"measurement": "Population Apoptotic (%)", "setting": "[4]", "result": "40% and 57%"}, {"measurement": "Population Fragmented Nuclei (%)", "setting": "[4]", "result": "14% and 16%"}, {"measurement": "Population Healthy Nuclei (%)", "setting": "[4]", "result": "71% and 70%"}, {"measurement": "Population Hoechst High Intensity Objects (%)", "setting": "[4]", "result": 0, "unit": "%"}, {"measurement": "Population Membrane Permeable-Phenotype (%)", "setting": "[4]", "result": 7, "unit": "%"}, {"measurement": "Population Mitochondria Different-Phenotype (%)", "setting": "[4]", "result": "1% and 0%"}, {"measurement": "Population Mitotic Cells (%)", "setting": "[4]", "result": "59% and 42%"}, {"measurement": "Population Normal (%)", "setting": "[4]", "result": 100, "unit": "%"}, {"measurement": "Population Pyknosed Nuclei (%)", "setting": "[4]", "result": 13, "unit": "%"}, {"measurement": "Population Tubulin-Different-Phenotype (%)", "setting": "[4]", "result": "16% and 11%"}, {"measurement": "Total Cell Count", "setting": "[4]", "result": "158 and 160"}, {"measurement": "Population Apoptotic (%)", "setting": "[5]", "result": "69% and 74%"}, {"measurement": "Population Fragmented Nuclei (%)", "setting": "[5]", "result": "15% and 18%"}, {"measurement": "Population Healthy Nuclei (%)", "setting": "[5]", "result": "65% and 68%"}, {"measurement": "Population Hoechst High Intensity Objects (%)", "setting": "[5]", "result": 0, "unit": "%"}, {"measurement": "Population Membrane Permeable-Phenotype (%)", "setting": "[5]", "result": "7% and 4%"}, {"measurement": "Population Mitochondria Different-Phenotype (%)", "setting": "[5]", "result": 0, "unit": "%"}, {"measurement": "Population Mitotic Cells (%)", "setting": "[5]", "result": "30% and 25%"}, {"measurement": "Population Normal (%)", "setting": "[5]", "result": 100, "unit": "%"}, {"measurement": "Population Pyknosed Nuclei (%)", "setting": "[5]", "result": "19% and 12%"}, {"measurement": "Population Tubulin-Different-Phenotype (%)", "setting": "[5]", "result": "12% and 5%"}, {"measurement": "Total Cell Count", "setting": "[5]", "result": "172 and 253"}, {"measurement": "Population Apoptotic (%)", "setting": "[6]", "result": "61% and 94%"}, {"measurement": "Population Fragmented Nuclei (%)", "setting": "[6]", "result": "17% and 18%"}, {"measurement": "Population Healthy Nuclei (%)", "setting": "[6]", "result": "70% and 71%"}, {"measurement": "Population Hoechst High Intensity Objects (%)", "setting": "[6]", "result": 0, "unit": "%"}, {"measurement": "Population Membrane Permeable-Phenotype (%)", "setting": "[6]", "result": "4% and 6%"}, {"measurement": "Population Mitochondria Different-Phenotype (%)", "setting": "[6]", "result": 0, "unit": "%"}, {"measurement": "Population Normal (%)", "setting": "[6]", "result": 100, "unit": "%"}, {"measurement": "Population Pyknosed Nuclei (%)", "setting": "[6]", "result": "11% and 10%"}, {"measurement": "Population Tubulin-Different-Phenotype (%)", "setting": "[6]", "result": 8, "unit": "%"}, {"measurement": "Total Cell Count", "setting": "[6]", "result": "151 and 170"}]}]}
